Assay results from article PMC5723699 (Pharmacology Research & Perspectives, 2017).
Values after ≈ are worked out from the molar mass of the structure shown.

Assays:
[1] = Part A single ascending dose blood pharmacokinetics; type: in vivo, human
[2] = Analysis of metabolism in blood, plasma, urine and bile; type: in vivo, human
Method in brief: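 Oral dosing in healthy volunteers. Urine collected at various time points. Bile sampled by Entero-Test in one Part B cohort on Days −1 and 7, about 2 h after the morning dose. Blood/water, plasma, urine and bile analysed for relative levels of parent drug and metabolites.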

Safety and tolerability = conditions: for Subjects with drug‐related AEs / Application‐site erythema / Catheter‐site erythema / Contact dermatitis / Headache / Nasopharyngitis / Rash / Subjects with any AE: Part B; for Application‐site erythema / Catheter‐site erythema / Contact dermatitis / Headache / Nasopharyngitis / Rash / Subjects with any AE: 14 days (n = 9)
CYP3A4 = assay: Plasma 4β-hydroxycholesterol-to-cholesterol ratio as marker of CYP3A4 induction; conditions: following 14 days of dosing
RIPK1 = target: T1, RIPK1 (Homo sapiens, UniProt Q13546); assay: RIPK1 target engagement; type: in vivo; conditions: Part A
T1 sequence (Q13546 1-671): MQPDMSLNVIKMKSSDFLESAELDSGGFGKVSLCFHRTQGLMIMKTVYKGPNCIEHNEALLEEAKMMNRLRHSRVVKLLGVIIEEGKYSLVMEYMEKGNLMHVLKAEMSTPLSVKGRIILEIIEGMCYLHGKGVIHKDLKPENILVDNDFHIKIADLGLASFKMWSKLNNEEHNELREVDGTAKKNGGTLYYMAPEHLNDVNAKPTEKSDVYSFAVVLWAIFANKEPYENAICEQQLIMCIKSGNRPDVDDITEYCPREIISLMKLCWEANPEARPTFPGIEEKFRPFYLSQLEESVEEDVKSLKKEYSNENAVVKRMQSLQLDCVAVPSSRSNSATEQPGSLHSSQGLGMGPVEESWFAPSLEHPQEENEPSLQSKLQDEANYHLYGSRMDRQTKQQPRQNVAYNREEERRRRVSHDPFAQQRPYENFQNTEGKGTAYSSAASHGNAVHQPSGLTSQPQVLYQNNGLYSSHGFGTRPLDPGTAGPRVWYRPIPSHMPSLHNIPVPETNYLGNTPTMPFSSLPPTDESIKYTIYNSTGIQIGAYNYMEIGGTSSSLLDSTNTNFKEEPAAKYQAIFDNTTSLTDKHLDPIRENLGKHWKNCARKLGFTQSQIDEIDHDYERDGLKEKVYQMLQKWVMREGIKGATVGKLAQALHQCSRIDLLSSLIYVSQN

MIP‐1α = assay: Ex vivo whole blood challenge assay; type: cell-based, human
Part B repeat-dose = type: in vivo, human; conditions: for AUC: male, human, in vivo, po, AUC0‐tau, plasma, oral, geometric mean (% CV)

SMILES: CN1C(=O)[C@@H](NC(=O)c2nnc(Cc3ccccc3)[nH]2)COc2ccccc21 [GSK2982772]
- Time to C max ([1]; blood, single dose 10 mg capsule, fasted): 1.5 h
- Median time to C max ([1]; blood, single dose 0.1, 0.5 and 2.5 mg in solution, fasted): ≤ 1 h
- Time to C max ([1]; blood, single dose 120 mg capsule, fasted): 2.5 h
- Dose linearity of kinetics ([1]; dose range 0.1‐120 mg): approximately linear kinetics
- half-life ([1]; male, human, whole blood, oral): ~6 h
- Unchanged drug in urine ([2]; in vivo): trace levels
- Unchanged drug in blood and plasma extracts ([2]; single and repeat oral dosing, together with N‐glucuronide metabolite): major circulating drug‐related components
- Drug‐related AEs (total number) (Safety and tolerability; Part A, reported in 2 subjects, all of mild intensity): 3
- Subjects with drug‐related AEs (Safety and tolerability; 20 mg QD group): 3 subjects
- Application‐site erythema (Safety and tolerability; 20 mg QD): 0 n (%)
- Catheter‐site erythema (Safety and tolerability; 20 mg QD): 0 n (%)
- Contact dermatitis (Safety and tolerability; 20 mg QD): 1 (11) n (%)
- Headache (Safety and tolerability; 20 mg QD): 4 (44) n (%)
- Nasopharyngitis (Safety and tolerability; 20 mg QD): 0 n (%)
- Rash (Safety and tolerability; 20 mg QD): 0 n (%)
- Subjects with any AE (Safety and tolerability; 20 mg QD): 7 (78) n (%)
- Subjects with drug‐related AEs (Safety and tolerability; 60 mg BID group): 4 subjects
- Application‐site erythema (Safety and tolerability; 60 mg BID): 0 n (%)
- Catheter‐site erythema (Safety and tolerability; 60 mg BID): 2 (22) n (%)
- Contact dermatitis (Safety and tolerability; 60 mg BID): 5 (56) n (%)
- Headache (Safety and tolerability; 60 mg BID): 3 (33) n (%)
- Nasopharyngitis (Safety and tolerability; 60 mg BID): 1 (11) n (%)
- Rash (Safety and tolerability; 60 mg BID): 1 (11) n (%)
- Subjects with any AE (Safety and tolerability; 60 mg BID): 9 (100) n (%)
- Application‐site erythema (Safety and tolerability; 60 mg QD): 0 n (%)
- Catheter‐site erythema (Safety and tolerability; 60 mg QD): 1 (11) n (%)
- Contact dermatitis (Safety and tolerability; 60 mg QD): 3 (33) n (%)
- Headache (Safety and tolerability; 60 mg QD): 0 n (%)
- Nasopharyngitis (Safety and tolerability; 60 mg QD): 0 n (%)
- Rash (Safety and tolerability; 60 mg QD): 3 (33) n (%)
- Subjects with any AE (Safety and tolerability; 60 mg QD): 6 (67) n (%)
- Application‐site erythema (Safety and tolerability; 120 mg BID): 2 (22) n (%)
- Catheter‐site erythema (Safety and tolerability; 120 mg BID): 0 n (%)
- Contact dermatitis (Safety and tolerability; 120 mg BID): 0 n (%)
- Headache (Safety and tolerability; 120 mg BID): 1 (11) n (%)
- Nasopharyngitis (Safety and tolerability; 120 mg BID): 3 (33) n (%)
- Rash (Safety and tolerability; 120 mg BID): 0 n (%)
- Subjects with any AE (Safety and tolerability; 120 mg BID): 6 (67) n (%)
- AEs involving clinical laboratory or electrocardiogram abnormalities (Safety and tolerability; any part of the study): no AEs involving clinical laboratory abnormalities or electrocardiogram abnormalities were reported
- Serious AEs, suicidality or deaths (Safety and tolerability; any part of the study): No serious AEs, suicidality or deaths were reported
- Overall safety and tolerability (Safety and tolerability; single and repeat doses, healthy adult male volunteers): generally safe and well tolerated
- Vital signs, physical, neurological examinations, respiratory assessments (Safety and tolerability; whole study): no clinically significant abnormal findings
- CYP3A4 induction (CYP3A4): no evidence of CYP3A4 induction
- Percent TE (RIPK1; 1.5 hours postdose, single doses of 10 mg and above): > 90%
- Percent TE (>90% level) (RIPK1; 8 hours postdose, single doses of 40 mg and above): sustained
- Percent TE (RIPK1; 48 hours postdose, all dose groups): negligible
- IC50 (MIP‐1α; Homo sapiens, read-out: Concentration needed to elicit a half‐maximal response in all assays, all assays (MIP‐1α, MIP‐1β, TE)): ~1.4 ng/mL (≈ 3.71 nM)
- Inhibition (mean of MIP‐1α and MIP‐1β) (MIP‐1α; Part B Day 14, 60 mg and 120 mg BID, out to 24 hours posttreatment): maximal inhibition
- Inhibition (mean of MIP‐1α and MIP‐1β) (MIP‐1α; Part B Day 14, 1.5 hours and 8 hours postdose, all treatment groups): maximal inhibition
- AUC (Part B repeat-dose; 20 mg, 20 mg QD, Day 1): 1160 ng·h/mL
- AUC (Part B repeat-dose; 20 mg, 20 mg QD, Day 14): 1140 ng·h/mL
- AUC (Part B repeat-dose; 60 mg, 60 mg BID, Day 1): 4330 ng·h/mL
- AUC (Part B repeat-dose; 60 mg, 60 mg BID, Day 14): 3100 ng·h/mL
- AUC (Part B repeat-dose; 60 mg, 60 mg QD, Day 14): 2590 ng·h/mL
- AUC (Part B repeat-dose; 120 mg, 120 mg BID, Day 1): 7050 ng·h/mL
- AUC (Part B repeat-dose; 120 mg, 120 mg BID, Day 14): 6990 ng·h/mL
- Attainment of steady state (trough plasma predose concentration Days 2 to 14) (Part B repeat-dose; repeat dosing): reached a plateau by Day 2
